For one series, the system named is MDA-MB-231. Put plainly: Antiproliferative activity against human MDA-MB-231 assessed as reduction in cell viability incubated for 72 hrs by CellTitre-Glo assay. In kind it is functional, cell-based. To be noted: MDA-MB-231, 72 h. A digest of the protocol:
(§1)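 Cells seeded at 2,000 per well and left to adhere overnight. After 24 h, medium was switched to growth medium with 2% FBS. Test agent was added at 0.5 nmol/L to 10 μmol/L for 72 h. Viability was read by CellTiter-Glo luminescence. IC50 came from nonlinear regression sigmoidal dose-response fits.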

For series [1], the system named is A-375. The experiment in a line: Antitumor activity against human A-375 cells xenografted in CD1 nu/nu mouse assessed decrease in tumor volume at 2.5 mg/kg, iv q3d administered in presence of DTIC. In kind it is functional, organism-based. In outline:
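In the A375 s.c. xenograft model in nude mice, agent was given at 2.5 mg/kg i.v. Q3D combined with DTIC 60 mg/kg QD. Tumor volume was followed by calipers. The combination effect was estimated as the 2x2 interaction from a mixed-model contrast of vehicle, each single agent and the combination.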
Background: In xenograft studies the graft and the host belong to different species.

Series [2] deals with A-375. Put plainly: Antiproliferative activity against human A-375 cells transfected with beta-catenin shRNA assessed as reduction in cell viability incubated for 72 hrs by CellTitre-Glo assay. In kind it is functional, cell-based. A digest of the protocol: (§2)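 A375 or M14 cells were transduced with lentiviral shRNA particles (target or control) at MOI 2 with polybrene 8 μg/ml. Puromycin selection at 2 μg/ml began 48 h later, and knockdown was checked by immunoblot. Cells were seeded at 2,000 per well in 2% FBS medium, exposed to agents for 72 h, and read by CellTiter-Glo.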

A short description of series [3]: Half life in mouse plasma CD1 nu/nu mouse at 5 mg/kg, iv measured up to 120 mins by HPLC/MS analysis. In kind it is ADME, organism-based. In outline: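 Non-tumor-bearing CD1 nu/nu mice were dosed i.v. at 5 mg/kg. Blood was taken by cardiac puncture at 5, 15, 30, 60 and 120 min and centrifuged at 5,000 x g for 10 min. Plasma drug levels were measured by HPLC with mass spectrometry.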

For another series, the system named is A2058. Put plainly: Antiproliferative activity against human A2058 cells harboring BRAF V600E/PTEN null mutation assessed as reduction in cell viability incubated for 72 hrs by CellTitre-Glo assay. To be noted: A2058, 72 h. It counts as functional, cell-based. A digest of the protocol: as §1
Series [4] deals with A-375. Put plainly: Induction of apoptosis in human A-375 cells assessed as increase in caspase3/7 activation at 5 to 40 nM after 72 hrs by Caspase-Glo assay. The note with it: dose 5-40 nM. In kind it is functional, cell-based. A digest of the protocol: (§3)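 Cells were plated at 2,000 per well and allowed to adhere overnight. Medium was then replaced with growth medium containing 2% FBS, and cells were exposed to agent for 72 h. Caspase 3/7 activity was measured by Caspase-Glo luminescence.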

Series [5] concerns the target T1, Glycogen synthase kinase-3 (Homo sapiens) (UniProt P49840+P49841). The experiment in a line: Inhibition of GSK3 in human MEL1102 cells assessed as increase in free beta-catenin at 20 nM for 48 hrs by immunoprecipitation analysis. In kind it is cell-based. In outline: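 Free β-catenin measured as the fraction binding the E-cadherin C-terminus. Lysate (300 μg protein) incubated with 10 μg His-Flag-E-cadherin, then captured overnight at 4°C on anti-FLAG M2 affinity gel. Resin washed 3 times in lysis buffer and eluted in reducing loading buffer. Bound β-catenin detected by immunoblot.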

Series [6] has as its system M14. Put plainly: Induction of apoptosis in human M14 cells assessed as increase in caspase3/7 activation at 5 to 40 nM after 72 hrs by Caspase-Glo assay. In kind it is functional, cell-based. To be noted: dose 5-40 nM. In outline: as §3
The next series deals with MEL1102. The experiment in a line: Induction of apoptosis in human MEL1102 cells assessed as increase in caspase3/7 activation at 5 to 40 nM after 72 hrs by Caspase-Glo assay. It counts as functional, cell-based. The note with it: dose 5-40 nM. In outline:
as §3

The subject of another series is SK-MES-1. The experiment in a line: Antiproliferative activity against human SK-MES-1 assessed as reduction in cell viability incubated for 72 hrs by CellTitre-Glo assay. It counts as functional, cell-based. The note with it: SK-MES-1, 72 h. A digest of the protocol: as §1
The subject of series [7] is M14. Put plainly: Antiproliferative activity against human M14 cells over expressing Dominant/negative TCF4 assessed as reduction in cell viability incubated for 72 hrs by CellTitre-Glo assay. It counts as functional, cell-based.
The subject of a further series is RKO. Put plainly: Antiproliferative activity against human RKO assessed as reduction in cell viability incubated for 72 hrs by CellTitre-Glo assay. It counts as functional, cell-based. A digest of the protocol: as §1
The subject of another series is NCI-H2030. Put plainly: Antiproliferative activity against human H2030 assessed as reduction in cell viability incubated for 72 hrs by CellTitre-Glo assay. It counts as functional, cell-based. The note with it: NCI-H2030, 72 h. In outline: as §1
Series [8] has as its system M14. Put plainly: Antiproliferative activity against human vemurafenib-resistant M14 cells harboring BRAF V600E mutation assessed as reduction in cell viability incubated for 72 hrs by CellTitre-Glo assay. In kind it is functional, cell-based. The note with it: M14, 72 h. In outline:
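Resistant A375 or M14 lines were derived by growth in vemurafenib over 3 months. Cells were seeded at 2,000 per well and allowed to adhere overnight, then moved to 2% FBS growth medium. Agents were added at 0.5 nmol/L–10 μmol/L for 72 h. Viability was read by CellTiter-Glo, and IC50 was taken from sigmoidal nonlinear regression.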

Series [9] in a line: Antiproliferative activity against human MEXF462 cells harboring BRAF V600E mutation assessed as reduction in cell viability incubated for 72 hrs by CellTitre-Glo assay. The note with it: MEXF462, 72 h. It counts as functional, cell-based. A digest of the protocol: as §1
Series [10] relates to M14. Put plainly: Antiproliferative activity against human M14 cells harboring BRAF V600E mutation assessed as reduction in cell viability incubated for 72 hrs by CellTitre-Glo assay. It counts as functional, cell-based. To be noted: M14, 72 h. In outline: as §1
Series [11] concerns A-375. Put plainly: Antiproliferative activity against human A-375 cells transfected with GSK3alpha shRNA assessed as reduction in cell viability at 4.5 nM incubated for 72 hrs by CellTitre-Glo assay. It counts as functional, cell-based.
Series [12] has as its system M14. Put plainly: Antiproliferative activity against human M14 cells transfected with beta-catenin shRNA assessed as reduction in cell viability incubated for 72 hrs by CellTitre-Glo assay. It counts as functional, cell-based. In outline: as §2
Another series has as its system NCI-H460. The experiment in a line: Antiproliferative activity against human H460 assessed as reduction in cell viability incubated for 72 hrs by CellTitre-Glo assay. It counts as functional, cell-based. To be noted: NCI-H460, 72 h. A digest of the protocol:
as §1

Series [13] addresses T1, Glycogen synthase kinase-3 (Homo sapiens). Put plainly: Inhibition of GSK3 in human A-375 cells assessed as increase Axin2 mRNA expression level at 20 nM by RT-PCR analysis. It counts as cell-based. To be noted: time 0.5-8 hrs, TDE = time-dependent effect. In outline: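 A375 cells seeded at 500,000/well and adhered overnight. Medium was replaced and the compound added at the set concentration and time. Total RNA isolated with an on-column DNase step. Axin2 mRNA quantified by real-time PCR using the standard curve method.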

Activity calls are given as the source filed them. No cut-off for these calls is given here.

T1 sequence (P49840 whole entry, looked up): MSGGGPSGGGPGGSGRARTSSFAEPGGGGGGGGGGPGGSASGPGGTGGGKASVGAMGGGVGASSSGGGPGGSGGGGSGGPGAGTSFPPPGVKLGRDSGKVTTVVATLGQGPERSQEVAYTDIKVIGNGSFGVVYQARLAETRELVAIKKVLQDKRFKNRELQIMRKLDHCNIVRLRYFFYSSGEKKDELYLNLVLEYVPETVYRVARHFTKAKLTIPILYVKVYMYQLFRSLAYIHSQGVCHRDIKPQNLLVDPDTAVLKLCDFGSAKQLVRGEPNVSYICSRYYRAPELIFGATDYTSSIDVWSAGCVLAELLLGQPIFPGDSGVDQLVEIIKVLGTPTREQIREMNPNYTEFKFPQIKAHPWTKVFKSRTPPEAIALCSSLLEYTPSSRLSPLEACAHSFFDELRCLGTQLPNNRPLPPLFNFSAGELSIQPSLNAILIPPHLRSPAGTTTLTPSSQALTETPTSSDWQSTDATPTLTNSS
T1 sequence (P49841 whole entry, looked up): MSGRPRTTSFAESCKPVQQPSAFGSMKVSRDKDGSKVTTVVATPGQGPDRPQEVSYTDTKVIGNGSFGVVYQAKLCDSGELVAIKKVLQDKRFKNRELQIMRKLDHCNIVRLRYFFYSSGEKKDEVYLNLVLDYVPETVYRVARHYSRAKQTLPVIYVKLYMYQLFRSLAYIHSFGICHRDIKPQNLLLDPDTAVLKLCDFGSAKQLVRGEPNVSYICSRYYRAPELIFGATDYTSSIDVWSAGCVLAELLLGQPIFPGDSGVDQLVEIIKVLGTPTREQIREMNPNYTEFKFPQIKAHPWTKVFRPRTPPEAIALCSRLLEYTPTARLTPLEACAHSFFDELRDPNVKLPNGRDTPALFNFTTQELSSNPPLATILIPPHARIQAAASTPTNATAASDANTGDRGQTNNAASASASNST

In general, IC50 refers to the point on the concentration scale where inhibition reaches its midpoint. Usually half-life stands for the time in which the quantity being followed falls by half. In the case of `O=C1NC(=O)C(c2cnc3ccccn23)=C1c1cn2c3c(cc(F)cc13)CN(C(=O)N1CCCCC1)CC2` [LY-2090314], the IC50 was > 20000 nM in the series on MDA-MB-231; 8 nM in the series on A2058; > 20000 nM with SK-MES-1; > 20000 nM in the series with RKO; 9440 nM in the series with NCI-H2030; 7 nM in the series on M14 [8]. For the same compound, the IC50 was determined as 12 nM in series [9], 7 nM with M14 [10] and 13200 nM in the series with NCI-H460. Besides, the result in the series on A-375 [1], in the series with A-375 [2], with A-375 [4], with M14 [6], in the series on MEL1102 and in the series with M14 [12] was Active. This compound also registered a half-life in series [3] of 36 min. In series [5], the inhibition entry was “Active”. Besides, the outcome in the series on M14 [7] and in the series on A-375 [11] was inactive. Besides, the inhibition entry in series [13] is “Tde”.

(Values after ChEMBL document CHEMBL5653620, “Activating the Wnt/β-Catenin Pathway for the Treatment of Melanoma--Application of LY2090314, a Novel Selective Inhibitor of Glycogen Synthase Kinase-3” (PLoS One, 2015).)
